Data from ChEMBL document CHEMBL5247577, “Improved Selective Class I HDAC and Novel Selective HDAC3 Inhibitors: Beyond Hydroxamic Acids and Benzamides” (ACS Med Chem Lett, 2019).

Key:
Histone deacetylase = assay: Inhibition of HDAC in human HeLa cells using FLUOR DE LYS-SIRT1 as fluorogenic substrate incubated for 4 hrs by spectrophotometer based analysis; format: cell-based
Histone deacetylase 1 = Histone deacetylase 1 (Homo sapiens, UniProt Q13547); assay: Inhibition of human recombinant his tagged HDAC1 expressed in baculovirus expression system using FLUOR DE LYS-SIRT1 as fluorogenic substrate preincubated for 10 mins followed by substrate addition and measured after 1 hr by spectrophotometer based analysis
Chain of Histone deacetylase 1 (Q13547 whole entry): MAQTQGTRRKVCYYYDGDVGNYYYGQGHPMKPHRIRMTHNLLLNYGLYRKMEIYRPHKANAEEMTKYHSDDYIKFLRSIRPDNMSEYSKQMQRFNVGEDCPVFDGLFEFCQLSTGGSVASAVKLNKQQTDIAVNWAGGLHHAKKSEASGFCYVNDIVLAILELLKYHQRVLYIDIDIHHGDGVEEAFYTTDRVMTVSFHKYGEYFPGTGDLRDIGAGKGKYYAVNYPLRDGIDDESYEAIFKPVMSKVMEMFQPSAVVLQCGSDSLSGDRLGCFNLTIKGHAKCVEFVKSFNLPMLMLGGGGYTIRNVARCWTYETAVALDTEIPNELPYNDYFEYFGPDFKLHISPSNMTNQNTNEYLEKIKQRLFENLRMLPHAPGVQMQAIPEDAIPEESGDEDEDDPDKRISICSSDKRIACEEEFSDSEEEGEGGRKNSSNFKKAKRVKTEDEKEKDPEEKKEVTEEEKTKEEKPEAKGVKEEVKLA

[1] = target: Voltage-gated inwardly rectifying potassium channel KCNH2 (Homo sapiens, UniProt Q12809); assay: Inhibition of hERG potassium channel incubated for 4 hrs by fluorescence polarization assay; format: toxicity
Chain of Voltage-gated inwardly rectifying potassium channel KCNH2 (Q12809 whole entry): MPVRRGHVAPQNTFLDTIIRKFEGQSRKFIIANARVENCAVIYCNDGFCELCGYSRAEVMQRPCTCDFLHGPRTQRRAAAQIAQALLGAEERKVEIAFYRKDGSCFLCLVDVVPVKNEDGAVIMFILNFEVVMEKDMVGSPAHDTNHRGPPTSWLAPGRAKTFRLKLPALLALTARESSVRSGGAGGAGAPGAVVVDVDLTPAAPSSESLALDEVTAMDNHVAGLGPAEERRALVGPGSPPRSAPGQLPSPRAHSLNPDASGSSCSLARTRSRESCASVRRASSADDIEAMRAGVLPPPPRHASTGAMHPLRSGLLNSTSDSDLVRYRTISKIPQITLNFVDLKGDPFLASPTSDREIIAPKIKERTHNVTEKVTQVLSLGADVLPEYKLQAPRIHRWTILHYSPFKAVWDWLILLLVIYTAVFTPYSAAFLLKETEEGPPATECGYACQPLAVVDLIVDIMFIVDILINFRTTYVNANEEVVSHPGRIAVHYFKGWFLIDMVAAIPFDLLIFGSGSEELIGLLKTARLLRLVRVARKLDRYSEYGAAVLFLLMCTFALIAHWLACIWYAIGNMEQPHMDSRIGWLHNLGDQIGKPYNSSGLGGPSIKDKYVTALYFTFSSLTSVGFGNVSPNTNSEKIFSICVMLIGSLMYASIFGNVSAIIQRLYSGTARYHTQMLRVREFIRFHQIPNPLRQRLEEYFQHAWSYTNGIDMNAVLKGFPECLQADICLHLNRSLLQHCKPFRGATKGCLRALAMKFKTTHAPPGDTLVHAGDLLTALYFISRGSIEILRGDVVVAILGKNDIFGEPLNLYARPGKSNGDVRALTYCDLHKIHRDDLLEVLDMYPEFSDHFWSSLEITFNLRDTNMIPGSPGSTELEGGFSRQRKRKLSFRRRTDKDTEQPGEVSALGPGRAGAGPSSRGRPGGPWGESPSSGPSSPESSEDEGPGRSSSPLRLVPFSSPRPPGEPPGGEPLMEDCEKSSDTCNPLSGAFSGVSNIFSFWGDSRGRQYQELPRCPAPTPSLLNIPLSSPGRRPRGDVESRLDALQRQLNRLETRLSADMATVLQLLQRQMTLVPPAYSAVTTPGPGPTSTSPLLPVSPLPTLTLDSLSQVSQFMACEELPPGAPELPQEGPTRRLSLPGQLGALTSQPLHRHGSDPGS

[2] = AUC in NMRI mouse plasma at 5 to 20 mg/kg, po by LC/MS/MS analysis; format: ADME, organism-based; parameters: route po; conditions: NMRI, plasma, dose 5-20 mg/kg, read-out: AUC
Procedure, shortened: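 Compound given orally as its tartrate salt at 20 mg/kg in mouse, 10 mg/kg in rat and 5 mg/kg in minipig.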

[3] = Metabolic stability in mouse plasma assessed as half life; format: ADME, cell-free
[4] = Metabolic stability in human plasma assessed as half life; format: ADME, cell-free
[5] = Metabolic stability in mouse hepatocyte assessed as half life; format: ADME, cell-based; conditions: hepatocytes
[6] = Metabolic stability in human hepatocyte assessed as half life; format: ADME, cell-based; conditions: hepatocytes
Histone deacetylase 2 = Histone deacetylase 2 (Homo sapiens, UniProt Q92769); assay: Inhibition of human HDAC2
Chain of Histone deacetylase 2 (Q92769 whole entry): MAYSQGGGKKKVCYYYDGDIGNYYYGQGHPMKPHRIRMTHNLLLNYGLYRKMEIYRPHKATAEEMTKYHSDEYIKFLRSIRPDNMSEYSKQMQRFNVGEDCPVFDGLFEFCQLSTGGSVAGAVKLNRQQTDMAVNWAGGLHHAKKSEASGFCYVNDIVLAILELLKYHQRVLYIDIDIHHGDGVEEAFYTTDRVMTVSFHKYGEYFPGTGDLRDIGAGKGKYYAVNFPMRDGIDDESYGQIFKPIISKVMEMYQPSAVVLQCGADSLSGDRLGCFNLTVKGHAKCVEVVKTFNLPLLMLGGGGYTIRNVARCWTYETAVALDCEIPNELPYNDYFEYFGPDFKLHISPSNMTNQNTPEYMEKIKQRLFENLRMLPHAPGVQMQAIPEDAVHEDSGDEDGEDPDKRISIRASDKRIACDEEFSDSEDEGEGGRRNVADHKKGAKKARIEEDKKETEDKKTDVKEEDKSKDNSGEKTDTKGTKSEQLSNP

Histone deacetylase 3 = Histone deacetylase 3 (Homo sapiens, UniProt O15379); assay: Inhibition of human HDAC3 expressed in baculovirus infected insect cells using FLUOR DE LYS-SIRT1 as fluorogenic substrate preincubated for 10 mins followed by substrate addition and measured after 1 hr by spectrophotometer based analysis
Chain of Histone deacetylase 3 (O15379 whole entry): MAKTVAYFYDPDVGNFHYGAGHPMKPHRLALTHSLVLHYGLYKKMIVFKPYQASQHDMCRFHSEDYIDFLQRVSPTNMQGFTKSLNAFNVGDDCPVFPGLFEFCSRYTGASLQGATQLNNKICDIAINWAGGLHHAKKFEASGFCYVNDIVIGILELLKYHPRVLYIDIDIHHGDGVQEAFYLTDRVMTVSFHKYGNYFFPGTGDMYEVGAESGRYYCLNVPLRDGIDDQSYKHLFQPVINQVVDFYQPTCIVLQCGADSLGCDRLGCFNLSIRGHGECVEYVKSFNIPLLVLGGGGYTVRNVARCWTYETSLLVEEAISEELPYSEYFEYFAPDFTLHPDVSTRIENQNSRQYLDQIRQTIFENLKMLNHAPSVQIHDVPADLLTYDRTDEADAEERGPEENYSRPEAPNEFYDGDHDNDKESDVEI

Row | SMILES | EC50 (Histone deacetylase) | IC50 (Histone deacetylase 1) | IC50 [1] | further results
1 | CNC(=O)CCCCC[C@H](NC(=O)c1cncs1)c1ncc(-c2ccc3ccccc3c2)[nH]1 |  | 325 nM |  | 
2 | CCC(=O)CCCCC[C@H](NC(=O)C1(F)CN(C)C1)c1ncc(-c2cc3ccccc3nc2OC)o1 | 430 nM | 17 nM | 13600 nM | 
3 | CCC(=O)CCCCC[C@H](NC(=O)C1CN(C)C1)c1ncc(-c2cc3ccccc3nc2OC)[nH]1 |  |  | 3000 nM | AUC [2]: 0.9 µM·h
4 | CCC(=O)CCCCC[C@H](NC(=O)C(=O)N1CCOCC1)c1ncc(-c2cc3ccccc3nc2OC)o1 | 610 nM | 30.5 nM | > 30000 nM | 
5 | CCC(=O)CCCCC[C@H](NC(=O)C1CN(C)C1)c1ncc(-c2ccc3ccccc3c2)o1 | 873 nM | 12.2 nM |  | 
6 | CCC(=O)CCCCC[C@H](NC(=O)C1CNC(=O)C1)c1ncc(-c2cc3ccccc3nc2OC)o1 (some centres not stated) | 208 nM | 3.2 nM | > 30000 nM | 
7 | CNC(=O)CCCCC[C@H](NC(=O)Cn1ccc2cc(C#N)ccc21)c1ncc(-c2ccc(CN(C)C)cc2)[nH]1 |  |  |  | half-life [3]: > 4 h; half-life [4]: > 4 h; half-life [5]: > 4 h; half-life [6]: > 4 h
8 | CCC(=O)CCCCC[C@H](NC(=O)Cc1c(C)[nH]c2ccc(OC)cc12)c1ncc(-c2ccc3ccccc3c2)o1 | 412 nM | 19.6 nM |  | 
9 | CCC(=O)CCCCC[C@H](NC(=O)C12CCN(CC1)CC2)c1ncc(-c2cc3ccccc3nc2OC)o1 | 43 nM | 1.6 nM | 190 nM | IC50 (Histone deacetylase 2): < 3.5 nM; IC50 (Histone deacetylase 3): < 3.5 nM
10 | CNC(=O)CCCCC[C@H](NC(=O)CCc1c[nH]c2ccccc12)c1ncc(-c2ccc(CN(C)C)cc2)[nH]1 |  | 1370 nM |  | 

More lines, main results first:

Row | EC50 (Histone deacetylase) | IC50 (Histone deacetylase 1) | SMILES | IC50 [1] | further results
11 | 44 nM | 3.2 nM | CCC(=O)CCCCC[C@H](NC(=O)Cc1c(C)[nH]c2ccc(OC)cc12)c1ncc(-c2ccc3ccccc3c2)[nH]1 |  | 
12 | 138 nM | 3 nM | CCC(=O)CCCCC[C@H](NC(=O)Cn1ccnn1)c1ncc(-c2cc3ccccc3nc2OC)o1 | > 30000 nM | 
13 | 94 nM | 2.1 nM | CCC(=O)CCCCC[C@H](NC(=O)C1CN(C)C1)c1ncc(-c2cc3ccccc3[nH]c2=O)o1 | > 30000 nM | 
14 |  | 6070 nM | CNC(=O)CCCCC[C@H](NC(=O)c1cncs1)c1ncc(-c2ccc(CN(C)C)cc2)[nH]1 |  | 
15 | 125 nM | 1.5 nM | CCC(=O)CCCCC[C@H](NC(=O)C1CN(C)C1)c1ncc(-c2ccc3ccccc3c2)[nH]1 |  | 
16 | 15 nM | 3.5 nM | CCC(=O)CCCCC[C@H](NC(=O)C(C)(C)N(C)C)c1ncc(-c2cc3ccccc3nc2OC)o1 |  | IC50 (Histone deacetylase 2): < 3.5 nM; IC50 (Histone deacetylase 3): < 3.5 nM
17 |  | 860 nM | CNC(=O)CCCCC[C@H](NC(=O)CCc1c[nH]c2ccccc12)c1ncc(-c2ccc(-n3cccn3)cc2)[nH]1 |  | 
